Measured values reported in ChEMBL document CHEMBL1157379, “Transcriptional response of Candida parapsilosis following exposure to farnesol” (2007).
Calls of active or inactive are those of the source. The calls are words filed in the database; no cut-off is given here.

Experiments:
Candida parapsilosis [1] = experiment: Decrease in CGD gene ortholog accession number orf19.4947 expression in Candida parapsilosis CLIB214 at 50 uM after 2 hrs by microarray based transcriptional profiling relative to control; type: functional
Procedure, shortened: (§1)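 Cells in YPD at 30°C treated with 50 μM farnesol at 4 h, with a methanol control. RNA harvested 2 h later and kept only if 28S/18S ratio was 1.6–2.2 with no degradation. 25 μg total RNA oligo-dT primed and labeled with Cy3/Cy5-dCTP. Labeled cDNA hybridized about 16 h at 42°C to duplicate-spotted 68-mer oligo arrays. Six individual comparisons analyzed statistically.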

Candida parapsilosis [2] = experiment: Increase in GIR2 gene expression in Candida parapsilosis CLIB214 at 50 uM after 2 hrs by microarray based transcriptional profiling relative to control; type: functional
Procedure, shortened: (§2)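 Strain grown overnight in YPD at 30°C, diluted to A600 0.2 in YPD at 30°C; farnesol (40 mM methanol stock) added at 4 h (A600 0.8), final 50 μM; methanol-only control. Cells collected 2 h later for RNA. Labelled cDNA from 25 μg total RNA (Cy3/Cy5-dCTP) hybridized to 68-mer oligo arrays at 42°C ~16 h; six individual comparisons analysed statistically.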

Candida parapsilosis [3] = experiment: Decrease in CGD gene ortholog accession number orf19.2892 expression in Candida parapsilosis CLIB214 at 50 uM after 2 hrs by microarray based transcriptional profiling relative to control; type: functional; procedure, shortened: as §1
Candida parapsilosis [4] = experiment: Increase in ENA2 gene expression in Candida parapsilosis CLIB214 at 50 uM after 2 hrs by microarray based transcriptional profiling relative to control; type: functional; procedure, shortened: as §2
Candida parapsilosis [5] = experiment: Increase in CGD gene ortholog accession number orf19.2446 expression in Candida parapsilosis CLIB214 at 50 uM after 2 hrs by microarray based transcriptional profiling relative to control; type: functional
Procedure, shortened: (§3)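 Strain CLIB214 grown overnight in YPD at 30°C, diluted to A600 0.2 in fresh YPD at 30°C. After 4 h (A600 0.8), farnesol (40 mM methanol stock) added to 50 μM final, or an equal methanol volume as control; cells harvested 2 h later. RNA was accepted only with a 28S/18S ratio of 1.6–2.2. Cy3/Cy5-dCTP-labelled cDNA was made from 25 μg total RNA. Hybridisation was to duplicate-spotted 68-mer oligo arrays (3,849 genes) at 42°C for about 16 h. Six individual comparisons.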

Candida parapsilosis [6] = experiment: Increase in GenBank accession number NP_943645.1 expression in Candida parapsilosis CLIB214 at 50 uM after 2 hrs by microarray based transcriptional profiling relative to control; type: functional; procedure, shortened: as §2
Candida parapsilosis [7] = experiment: Decrease in CGD gene ortholog accession number orf19.7118 expression in Candida parapsilosis CLIB214 at 50 uM after 2 hrs by microarray based transcriptional profiling relative to control; type: functional; procedure, shortened: as §3
Candida parapsilosis [8] = experiment: Decrease in ERG1 gene expression in Candida parapsilosis CLIB214 at 50 uM after 2 hrs by microarray based transcriptional profiling relative to control; type: functional; procedure, shortened: as §3
Candida parapsilosis [9] = experiment: Antifungal activity against Candida parapsilosis CLIB214 assessed as growth inhibition at 50 uM added after 2 hrs of bacterial growth measured after 4 hrs; type: functional; settings: Lodderomyces parapsilosis
Procedure, shortened: (§4)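 Overnight YPD culture at 30°C diluted to A600 0.2 in YPD. Farnesol added to 50 μM final at 2, 4, 6 or 8 h of growth (A600 about 0.8 at 4 h, 2.3 at 6 h, 6 at 8 h). Growth compared with methanol controls by A600 or cell counts.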

Candida parapsilosis [10] = experiment: Decrease in CGD gene ortholog accession number orf19.2366 expression in Candida parapsilosis CLIB214 at 50 uM after 2 hrs by microarray based transcriptional profiling relative to control; type: functional; procedure, shortened: as §1
Candida parapsilosis [11] = experiment: Increase in ATP2 gene expression in Candida parapsilosis CLIB214 at 50 uM after 2 hrs by microarray based transcriptional profiling relative to control; type: functional; procedure, shortened: as §3
Candida parapsilosis [12] = experiment: Decrease in CGD gene ortholog accession number orf19.2697 expression in Candida parapsilosis CLIB214 at 50 uM after 2 hrs by microarray based transcriptional profiling relative to control; type: functional; procedure, shortened: as §1
Candida parapsilosis [13] = experiment: Decrease in PIKA gene expression in Candida parapsilosis CLIB214 at 50 uM after 2 hrs by microarray based transcriptional profiling relative to control; type: functional; procedure, shortened: as §3
Candida parapsilosis [14] = experiment: Increase in REG1 gene expression in Candida parapsilosis CLIB214 at 50 uM after 2 hrs by microarray based transcriptional profiling relative to control; type: functional; procedure, shortened: as §2
Candida parapsilosis [15] = experiment: Increase in CGD gene ortholog accession number orf19.3544 expression in Candida parapsilosis CLIB214 at 50 uM after 2 hrs by microarray based transcriptional profiling relative to control; type: functional; procedure, shortened: as §3
Candida albicans = experiment: Antifungal activity against Candida albicans assessed as microbila killing effect; type: functional
Candida parapsilosis [16] = experiment: Decrease in CGD gene ortholog accession number orf19.2097 expression in Candida parapsilosis CLIB214 at 50 uM after 2 hrs by microarray based transcriptional profiling relative to control; type: functional; procedure, shortened: as §1
Candida parapsilosis [17] = experiment: Increase in ALS2 gene expression in Candida parapsilosis CLIB214 at 50 uM after 2 hrs by microarray based transcriptional profiling relative to control; type: functional; procedure, shortened: as §3
Candida parapsilosis [18] = experiment: Cell cycle arrest in Candida parapsilosis CLIB214 assessed as accumulation at G1 phase at 50 uM added 4 hrs after […] growth; type: functional, organism-based
Procedure, shortened: (§5)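 YPD culture diluted to A600 0.2 at 30°C. Farnesol added to 50 μM after 4 h. Budding cells scored by microscopy: unbudded as G1, small budded as S, large budded as G2/M. Compared with methanol controls.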

Candida parapsilosis [19] = experiment: Increase in RPS6A gene expression in Candida parapsilosis CLIB214 at 50 uM after 2 hrs by microarray based transcriptional profiling relative to control; type: functional; procedure, shortened: as §2
Candida parapsilosis [20] = experiment: Increase in ELF1 gene expression in Candida parapsilosis CLIB214 at 50 uM after 2 hrs by microarray based transcriptional profiling relative to control; type: functional; procedure, shortened: as §2
Candida parapsilosis [21] = experiment: Cell cycle arrest in Candida parapsilosis CLIB214 assessed as accumulation at G2/M phase at 50 uM added 4 hrs after […] growth; type: functional, organism-based; procedure, shortened: as §5
Candida parapsilosis [22] = experiment: Decrease in CGD gene ortholog accession number orf19.5022 expression in Candida parapsilosis CLIB214 at 50 uM after 2 hrs by microarray based transcriptional profiling relative to control; type: functional; procedure, shortened: as §1
Candida parapsilosis [23] = experiment: Increase in CGD gene ortholog accession number orf19.1368 expression in Candida parapsilosis CLIB214 at 50 uM after 2 hrs by microarray based transcriptional profiling relative to control; type: functional; procedure, shortened: as §3
Candida parapsilosis [24] = experiment: Increase in KRE30 gene expression in Candida parapsilosis CLIB214 at 50 uM after 2 hrs by microarray based transcriptional profiling relative to control; type: functional; procedure, shortened: as §2
Candida parapsilosis [25] = experiment: Antifungal activity against Candida parapsilosis CLIB214 assessed as growth inhibition at 50 uM added 4 hrs after […] growth; type: functional, organism-based
Procedure, shortened: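 C. parapsilosis CLIB214 grown overnight in YPD at 30°C, diluted to A600 0.2 in fresh YPD, grown 4 h (A600 0.8), then farnesol added at final 10, 20, 50 or 100 μM from a 40 mM methanol stock. Methanol-only controls. Growth followed by A600 or by cell counting with a particle counter.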

Candida parapsilosis [26] = experiment: Antifungal activity against Candida parapsilosis CLIB214 assessed as growth inhibition at 50 uM added after 6 hrs of bacterial growth measured after 4 hrs; type: functional; settings: Lodderomyces parapsilosis; procedure, shortened: as §4

## CC(C)=CCC/C(C)=C/CC/C(C)=C/CO [FARNESOL]
Candida parapsilosis [1]
  fold change (FC): 1.58
Candida parapsilosis [2]
  fold change (FC): 1.74
Candida parapsilosis [3]
  fold change (FC): 1.69
Candida parapsilosis [4]
  fold change (FC): 1.77
Candida parapsilosis [5]
  fold change (FC): 1.59
Candida parapsilosis [6]
  fold change (FC): 2.05
Candida parapsilosis [7]
  fold change (FC): 1.56
Candida parapsilosis [8]
  fold change (FC): 2.24
Candida parapsilosis [9]
  inhibition at 50 µM: 71%
Candida parapsilosis [10]
  fold change (FC): 3.21
Candida parapsilosis [11]
  fold change (FC): 2.16
Candida parapsilosis [12]
  fold change (FC): 1.81
Candida parapsilosis [13]
  fold change (FC): 1.65
Candida parapsilosis [14]
  fold change (FC): 1.56
Candida parapsilosis [15]
  fold change (FC): 1.87
Candida albicans
  Activity: 80%
Candida parapsilosis [16]
  fold change (FC): 1.53
Candida parapsilosis [17]
  fold change (FC): 1.61
Candida parapsilosis [18]
  Activity: Active
Candida parapsilosis [19]
  fold change (FC): 1.61
Candida parapsilosis [20]
  fold change (FC): 2.16
Candida parapsilosis [21]
  Activity: Active
Candida parapsilosis [22]
  fold change (FC): 1.85
Candida parapsilosis [23]
  fold change (FC): 1.59
Candida parapsilosis [24]
  fold change (FC): 2.24
Candida parapsilosis [25]
  Activity: Active
Candida parapsilosis [26]
  inhibition at 50 µM: 49%
